Data published in ChEMBL document CHEMBL1137716, “Novel modifications in the series of O-(2-phthalimidoethyl)-N-substituted thiocarbamates and their ring-opened congeners as non-nucleoside HIV-1 reverse transcriptase inhibitors” (Eur J Med Chem, 2009).
Activity calls are given as the source filed them. No rule for the calls is given here.

How the values were obtained:
[1] = Selectivity index, ratio of CC50 for human MT4 cells to EC50 for HIV1 3B; assay type: toxicity, cell-based; conditions: read-out: Ratio CC50/EC50
In short: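 Ratio of CC50 in mock-infected MT-4 cells to EC50 for protection from HIV-1 cytopathogenicity, both read by MTT method.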

[2] = system: Human immunodeficiency virus 1; assay: Antiviral activity against wild type HIV1 3B in human MT4 cells assessed as protection against viral induced cytopathogenicity by MTT assay; assay type: functional, organism-based; conditions: Human immunodeficiency virus 1, 3B
In short: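 MT-4 cells infected with HIV-1; 50% protection from virus-induced cytopathogenicity read by MTT method; EC50 in micromolar; mean of three separate experiments, triplicate samples varying under 10%.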

[3] = Cytotoxicity against mock-infected human MT4 cells by MTT assay; assay type: cell-based
In short: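 Mock-infected MT-4 cells, tested in parallel with the antiviral assay; viability read by MTT method; CC50 is the concentration lowering viability by 50%; mean of three separate experiments, triplicate variation under 10%.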

[4] = system: Human immunodeficiency virus 1; assay: Antiviral activity against HIV1 3B Y181C/K103N double mutant in human MT4 cells assessed as protection against viral induced cytopathogenicity by MTT assay; assay type: functional, organism-based
In short: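 MT-4 cells infected with HIV-1 carrying the NNRTI-resistance mutation were assayed for protection from virus-induced cytopathogenicity, read out as cell viability by MTT. EC50 is the compound concentration giving 50% protection. Values are means of three separate experiments, with variation among triplicate samples under 10%. Efavirenz served as the reference.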

SMILES	selectivity ratio [1]	EC50 [2] [µM]	CC50 [3] [µM]	Activity [4]
O=C1c2ccccc2C(=O)N1CCOC(=S)Nc1c(Cl)cccc1Cl	> 4.8	21	> 100	–
COc1ccc(Cl)cc1NC(=S)OCCN1C(=O)c2ccccc2C1=O	> 2.1	48	> 100	–
O=C1c2ccccc2C(=O)N1CCOC(=S)Nc1ccc(Cl)c(Cl)c1	> 500	0.2	> 100	inactive
CC(=O)c1ccc(NC(=S)OCCN2C(=O)c3ccc(C)cc3C2=O)cc1	> 1430	0.07	> 100	inactive
Cc1ccc(NC(=S)OCCN2C(=O)c3ccccc3C2=O)cc1Cl	> 125	0.8	> 100	inactive
Cc1cccc(Cl)c1NC(=S)OCCN1C(=O)c2ccccc2C1=O	> 4.3	23	> 100	–
O=C1c2ccccc2C(=O)N1CCOC(=S)Nc1ccc(Cl)cc1Cl	–	> 100	> 100	–
O=C(O)c1ccccc1C(=O)NCCOC(=S)Nc1c(F)c(F)cc(F)c1F	> 1.4	71	> 100	inactive
Cc1ccc(NC(=S)OCCN2C(=O)c3ccccc3C2=O)cc1	–	0.02	–	–
Cc1cc(C)cc(NC(=S)OCCN2C(=O)c3ccccc3C2=O)c1	> 25	4	> 100	–
O=C(O)c1ccccc1C(=O)NCCOC(=S)Nc1ccc(F)cc1F	> 26.3	3.8	> 100	inactive
Cc1cc(Cl)ccc1NC(=S)OCCN1C(=O)c2ccccc2C1=O	> 3.7	27	> 100	–
Cc1cc(Br)cc(C)c1NC(=S)OCCN1C(=O)c2ccccc2C1=O	> 11.1	9	> 100	inactive
O=C1c2ccccc2C(=O)N1CCOC(=S)Nc1ccc([N+](=O)[O-])cc1Cl	–	> 100	> 100	–
O=C1c2ccccc2C(=O)N1CCOC(=S)NCc1ccccc1	> 3.8	26	> 100	–
O=C1c2ccccc2C(=O)N1CCOC(=S)Nc1ccc(F)cc1F	> 200	0.5	> 100	inactive
O=C1c2ccccc2C(=O)N1CCOC(=S)Nc1ccc(Br)cc1	–	0.03	–	–

SMILES	selectivity ratio [1]	EC50 [2] [µM]	CC50 [3] [µM]	Activity [4]
C[C@@H](COC(=S)Nc1ccc(Cl)cc1)NC(=O)c1ccccc1C(=O)O	> 43.5	2.3	> 100	inactive
CC(=O)c1ccc(NC(=S)OCCN2C(=O)c3ccccc3C2=O)cc1	–	0.14	–	–
N#Cc1ccc(NC(=S)OCCN2C(=O)c3ccccc3C2=O)cc1	–	0.07	–	–
Cc1ccc(NC(=S)OCCNC(=O)c2ccccc2C(=O)O)cc1Cl	> 23.2	4.3	> 100	–
O=C1c2ccccc2C(=O)N1CCOC(=S)Nc1ccc(F)cc1	–	0.1	–	–
O=C1c2ccccc2C(=O)N1CCOC(=S)NC1CCCCCCC1	> 167	0.6	> 100	–
O=C1c2ccccc2C(=O)N1CCOC(=S)Nc1ccc(Cl)cc1	–	0.04	–	–
O=C1c2ccccc2C(=O)N1CCOC(=S)NC1CCCC1	> 9.1	11	> 100	–
O=C1c2ccccc2C(=O)N1CCOC(=S)Nc1cc(Cl)cc(Cl)c1	> 8	12	> 100	–
O=C1c2ccccc2C(=O)N1CCOC(=S)Nc1ccc(Cl)c(C(F)(F)F)c1	10.5	8	84	–
C=CCNC(=S)OCCN1C(=O)c2ccccc2C1=O	–	> 100	> 100	–
Cc1cc(Br)ccc1NC(=S)OCCN1C(=O)c2ccccc2C1=O	> 5.3	19	> 100	–
O=C1c2ccccc2C(=O)N1CCOC(=S)NCc1ccco1	–	> 100	> 100	inactive
Cc1ccc(Cl)cc1NC(=S)OCCN1C(=O)c2ccccc2C1=O	–	> 100	> 100	–
Cc1ccc2c(c1)C(=O)N(CCOC(=S)Nc1ccc(Cl)cc1)C2=O	–	0.025	–	–
O=C1c2ccccc2C(=O)N1CCOC(=S)Nc1ccccc1	–	1.2	–	–
